In ChEMBL document CHEMBL3585329, “Cafestol-Type Diterpenoids from the Twigs of Tricalysia fruticosa with Potential Anti-inflammatory Activity” (J Nat Prod, 2015):
Activity calls are given as the source filed them. No cut-off for these calls is given here.

Assays:
RAW264.7 [1] = assay: Inhibition of LPS-induced NO release in mouse RAW264.7 cells after 24 hrs by Griess reaction; type: functional, cell-based; conditions: RAW264.7, 24 h
Outline: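 RAW 264.7 cells (10% heat-inactivated FBS, 3.0 mM glutamine, 37 °C, 5% CO2) seeded at 2 × 10^4 cells/mL. DMSO-solubilized compounds added 1 h before LPS. Supernatant nitrite measured by Griess reagent (0.1% naphthylethylene diamine, 1.0% sulfanilamide in 2.5% phosphoric acid), 10 min at room temperature, A550. NO quantified against a sodium nitrite standard curve. Positive control: N-monomethyl-L-arginine.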

[2] = Cytotoxicity against mouse RAW264.7 cells assessed as cell survival up to 100 uM; type: cell-based; conditions: read-out: Survival
Outline: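 RAW 264.7 macrophages were grown with 3.0 mM glutamine, penicillin and streptomycin (100 U/mL each), and 10% heat-inactivated FBS at 37 °C in humidified 5% CO2. Cell survival was examined after exposure to each isolate at concentrations up to 100 μM.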

[3] = target: NF-kappa-B inhibitor alpha (Mus musculus) (UniProt Q9Z1E3); assay: Inhibition of IkappaB alpha phosphorylation in LPS-induced mouse RAW264.7 cells by Western blotting analysis
Sequence of NF-kappa-B inhibitor alpha (Mus musculus) (Q9Z1E3 whole entry, looked up): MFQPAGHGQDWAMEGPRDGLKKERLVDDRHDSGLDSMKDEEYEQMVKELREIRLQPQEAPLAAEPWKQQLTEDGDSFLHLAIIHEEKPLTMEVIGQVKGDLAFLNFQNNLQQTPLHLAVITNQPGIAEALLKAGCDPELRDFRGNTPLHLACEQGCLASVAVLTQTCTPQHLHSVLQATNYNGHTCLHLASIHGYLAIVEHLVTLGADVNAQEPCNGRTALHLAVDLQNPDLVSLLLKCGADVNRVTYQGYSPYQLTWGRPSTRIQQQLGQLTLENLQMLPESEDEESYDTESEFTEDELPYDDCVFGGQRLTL

RAW264.7 [4] = assay: Inhibition of LPS-stimulated JNK phosphorylation in mouse RAW264.7 cells by Western blotting analysis; type: cell-based
Outline: (§1)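 Macrophages seeded at 1 × 10^6 cells/well, pretreated 1 h with 2.5, 5.0 or 10.0 μM test agent (DMSO), then stimulated with LPS 1 μg/mL. Dexamethasone 1.0 μM served as positive control. Lysis in ice-cold RIPA with 0.1% PMSF, 12000g for 20 min. SDS-PAGE, PVDF transfer, 5% skim-milk block, primary antibody overnight at 4 °C, HRP secondary (1:12 000) 1.5 h at RT, ECL detection. Means ± SD.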

[5] = target: MAP kinase p38 (Mus musculus) (UniProt P47811+O08911+Q9WUI1+Q9Z1B7); assay: Inhibition of LPS-stimulated p38 phosphorylation in mouse RAW264.7 cells by Western blotting analysis; type: cell-based; outline: as §1
[6] = target: Transcription factor p65 (Mus musculus) (UniProt Q04207); assay: Inhibition of NFkappaBp65 activation in LPS-induced mouse RAW264.7 cells at 2.5 to 10 uM by Western blotting analysis; type: cell-based; outline: as §1
Sequence of Transcription factor p65 (Mus musculus) (Q04207 whole entry): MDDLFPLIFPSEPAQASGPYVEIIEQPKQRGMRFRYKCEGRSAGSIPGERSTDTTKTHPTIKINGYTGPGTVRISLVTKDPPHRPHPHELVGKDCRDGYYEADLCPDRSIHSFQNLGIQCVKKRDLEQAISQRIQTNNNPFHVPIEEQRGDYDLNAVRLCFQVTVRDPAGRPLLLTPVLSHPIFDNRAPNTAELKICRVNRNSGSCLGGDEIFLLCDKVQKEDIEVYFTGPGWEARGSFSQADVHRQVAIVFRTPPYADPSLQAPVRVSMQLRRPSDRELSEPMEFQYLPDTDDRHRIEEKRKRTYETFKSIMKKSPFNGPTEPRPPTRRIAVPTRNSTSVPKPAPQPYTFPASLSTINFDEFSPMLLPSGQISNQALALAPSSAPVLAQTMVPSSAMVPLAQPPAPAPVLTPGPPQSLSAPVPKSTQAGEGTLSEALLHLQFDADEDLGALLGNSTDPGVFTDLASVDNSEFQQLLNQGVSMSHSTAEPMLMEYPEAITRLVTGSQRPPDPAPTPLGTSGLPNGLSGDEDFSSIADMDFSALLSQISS

RAW264.7 [7] = assay: Suppression of LPS-induced TNFalpha protein expression in mouse RAW264.7 cells by ELISA; type: functional, cell-based
Outline: (§2)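 RAW 264.7 cells seeded at 4 × 10^5 cells/well and exposed to LPS with or without 2.5, 5.0 or 10.0 μM test agent (DMSO stock diluted in DMEM, added 1 h before LPS) for 18 h. Cytokine in cell-free supernatant measured by mouse ELISA kit per manufacturer's protocol. Means ± SD.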

RAW264.7 [8] = assay: Suppression of LPS-induced iNOS protein expression in mouse RAW264.7 cells by Western blotting analysis; type: functional, cell-based; outline: as §1
RAW264.7 [9] = assay: Inhibition of LPS-stimulated ERK phosphorylation in mouse RAW264.7 cells by Western blotting analysis; type: cell-based; outline: as §1
RAW264.7 [10] = assay: Suppression of LPS-induced IL6 protein expression in mouse RAW264.7 cells by ELISA; type: functional, cell-based; outline: as §2

Structure (SMILES)	IC50 (RAW264.7 [1]) [µM]	viability [2] [%]	also measured
C[C@@]12[C@H](O)C=C3OC(=O)C=C3[C@H]1CC[C@@]13C[C@@H](CC[C@H]12)[C@@](O)(CO)C3	> 100	> 90	
C[C@@]12CC[C@@]3(O)OC(=O)C=C3[C@H]1CC[C@]13C[C@](O)(CO)[C@@](O)(CC[C@H]12)C3	> 100	> 90	
CC(=O)OC[C@]1(O)[C@@H]2CC[C@H]3[C@]4(C)CC[C@@]5(O)OC(=O)C=C5[C@H]4CC[C@]3(C2)[C@H]1O	> 100	> 90	
C[C@@]12CC[C@H]3OC(=O)C=C3[C@H]1CC[C@@]13C[C@@H](CC[C@H]12)[C@@](O)(CO)C3	> 100	> 90	
C[C@@]12CC(=O)c3occc3[C@H]1CC[C@]13C[C@](O)(CO)[C@@](O)(CC[C@H]12)C3	> 100	> 90	
C[C@@]12C=CC(=O)C[C@H]1CC[C@]13C[C@](O)(CO)[C@@](O)(CC[C@H]12)C3	27.1	> 90	
CO[C@@H]1C[C@@]2(CC[C@@]3(C)[C@@H]4CC[C@@H]5C[C@@]4(CC[C@H]23)C[C@]5(O)CO)C(=O)O1	> 100	> 90	
C[C@@]12CC=C3OC(=O)C=C3[C@H]1CC[C@@]13C[C@@H](CC[C@H]12)[C@@](O)(CO)C3	> 100	> 90	
CNC(=N)NCCC[C@H](N)C(=O)O [TILARGININE]	40.5		
C[C@@]12CC=C3OC(=O)C=C3[C@H]1CC[C@@]13C[C@@H](CC[C@@H]21)[C@@](O)(CO)[C@@H]3O	> 100	> 90	
CCOC(=O)/C=C1\C(=O)C=C[C@]2(C)[C@@H]1CC[C@]13C[C@](O)(CO)[C@@](O)(CC[C@H]12)C3	6.6	> 90	inhibition [3]: Active; inhibition (RAW264.7 [4]): Active; inhibition [5]: Active; inhibition [6]: Active; inhibition (RAW264.7 [7]): Dose-dependent effect; inhibition (RAW264.7 [8]): Dose-dependent effect; inhibition (RAW264.7 [9]): Active; inhibition (RAW264.7 [10]): Dose-dependent effect
C[C@@]12CC[C@@]3(O)OC(=O)C=C3[C@H]1CC[C@@]13C[C@H](CC[C@@H]21)[C@@](O)(CO)[C@@H]3O	> 100	> 90	
C[C@@]12CC[C@@]3(O)OC(=O)C=C3[C@H]1CC[C@@]13C[C@H](CC[C@H]12)[C@@](O)(CO)C3	> 100	> 90	
C[C@@]12CC[C@H]3OC(=O)C=C3[C@H]1CC[C@@]13C[C@H](CC[C@]12O)[C@@](O)(CO)C3	> 100	> 90	
